Data set [1] in a line: Inhibition of cell growth of human pancreatic cancer cells measured after 72 hrs by CCK8 assay. It counts as functional. In outline:
(§1)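 CCK-8 viability in human pancreatic cancer lines. Compounds were added over 100–0.05 μM 24 h after seeding, alongside a 0.5% DMSO vehicle. After 72 h, CCK-8 was incubated for 1 h at 37 °C. A450 minus A650 was expressed as % of vehicle. IC50 was taken from the dose-response curve. Seeding was 3×10^3/well for MiaPaCa2 and 7×10^3/well for BxPC3 and CFPAC-1. n = 3.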

Data set [2] relates to MIA PaCa-2. Description: Inhibition of cell growth of human MIA PaCa-2 cells measured after 72 hrs by CCK8 assay. It counts as functional. The essentials: as §1
Data set [3] concerns PANC-1. Briefly: Inhibition of cell growth of human PANC-1 cells measured after 72 hrs by CCK8 assay. The class given is functional.
In data set [4] the test system is BXPC-3. Briefly: Inhibition of cell growth of human BXPC-3 cells measured after 72 hrs by CCK8 assay. The class given is functional. The essentials: as §1
The subject of data set [5] is HPAC. Briefly: Inhibition of cell growth of human HPAC cells measured after 72 hrs by CCK8 assay. The class given is functional.
Data set [6] relates to ASPC1. Description: Inhibition of cell growth of human ASPC1 cells measured after 72 hrs by CCK8 assay. It counts as functional.
Data set [7] concerns Capan-2. Briefly: Inhibition of cell growth of human Capan-2 cells measured after 72 hrs by CCK8 assay. The class given is functional.
For data set [8], the system named is PANC-1. Briefly: Inhibition of cell growth of human PANC-1 cells measured after 72 hrs by MTT assay. The class given is functional. In outline:
(§2)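 MTT read-out. Cancer lines were grown in DMEM with 10% FBS, glutamine and antibiotics. MCF10A was grown in DMEM:F12 with 5% horse serum, EGF, hydrocortisone, cholera toxin and insulin. Cells were plated in duplicate at 2500–4000/well, and drug was added 24 h later. After 72 h, absorbance was read at 540 nm. Single-point lines used 25 μM. GI50 is 50% growth inhibition versus untreated control. n = 3.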

Data set [9] relates to Capan-2. Briefly: Inhibition of cell growth of human Capan-2 cells measured after 72 hrs by MTT assay. It counts as functional. The essentials: as §2
Data set [10] can be described thus: Inhibition of cell growth of human MCF-10A cells at 25 uM measured after 72 hrs by MTT assay relative to control. It counts as toxicity, cell-based. The essentials: as §2
Data set [11] concerns Capan-2. Description: Inhibition of cell growth of human Capan-2 cells at 25 uM measured after 72 hrs by MTT assay relative to control. It counts as functional. In outline:
as §2

In data set [12] the test system is BXPC-3. Briefly: Inhibition of cell growth of human BXPC-3 cells at 25 uM measured after 72 hrs by MTT assay relative to control. It counts as functional. The essentials:
as §2

Data set [13] deals with MCF7. Description: Inhibition of cell growth of human MCF7 cells measured after 72 hrs by MTT assay. It counts as functional. The essentials: as §2
Data set [14] deals with A2780. Description: Inhibition of cell growth of human A2780 cells at 25 uM measured after 72 hrs by MTT assay relative to control. The class given is functional. In outline:
as §2

In data set [15] the test system is ASPC1. Description: Inhibition of cell growth of human ASPC1 cells at 25 uM measured after 72 hrs by MTT assay relative to control. The class given is functional. The essentials: as §2
The subject of data set [16] is ASPC1. Description: Inhibition of cell growth of human ASPC1 cells measured after 72 hrs by MTT assay. The class given is functional. The essentials:
as §2

The test system of data set [17] is BXPC-3. Briefly: Inhibition of cell growth of human BXPC-3 cells measured after 72 hrs by MTT assay. It counts as functional. In outline: as §2
Data set [18] is described as follows: Inhibition of cell growth of human MCF-10A cells measured after 72 hrs by MTT assay. It counts as toxicity, cell-based. In outline: as §2
The subject of data set [19] is HT-29. Description: Inhibition of cell growth of human HT-29 cells measured after 72 hrs by MTT assay. It counts as functional. The essentials:
as §2

Data set [20] has as its system MCF7. Description: Inhibition of cell growth of human MCF7 cells at 25 uM measured after 72 hrs by MTT assay relative to control. It counts as functional. The essentials:
as §2

The test system of data set [21] is HT-29. Description: Inhibition of cell growth of human HT-29 cells at 25 uM measured after 72 hrs by MTT assay relative to control. The class given is functional. The essentials: as §2
The test system of data set [22] is PANC-1. Briefly: Inhibition of cell growth of human PANC-1 cells at 25 uM measured after 72 hrs by MTT assay relative to control. It counts as functional. In outline: as §2
Data set [23] deals with MIA PaCa-2. Briefly: Inhibition of cell growth of human MIA PaCa-2 cells at 25 uM measured after 72 hrs by MTT assay relative to control. It counts as functional. In outline: as §2
Data set [24] relates to MIA PaCa-2. Briefly: Inhibition of cell growth of human MIA PaCa-2 cells measured after 72 hrs by MTT assay. The class given is functional. In outline:
as §2

The subject of data set [25] is HPAC. Description: Inhibition of cell growth of human HPAC cells at 25 uM measured after 72 hrs by MTT assay relative to control. The class given is functional. The essentials:
as §2

Data set [26] concerns BE(2)-C. Description: Inhibition of cell growth of human BE2C cells measured after 72 hrs by MTT assay. It counts as functional. The essentials:
as §2

Data set [27] has as its system BE(2)-C. Briefly: Inhibition of cell growth of human BE2C cells at 25 uM measured after 72 hrs by MTT assay relative to control. The class given is functional. In outline:
as §2

Data set [28] relates to A2780. Description: Inhibition of cell growth of human A2780 cells measured after 72 hrs by MTT assay. It counts as functional. In outline:
as §2

Data set [29] concerns HPAC. Briefly: Inhibition of cell growth of human HPAC cells measured after 72 hrs by MTT assay. It counts as functional. The essentials:
as §2

For nine molecules, GI50 and inhibition results are on record in ChEMBL document CHEMBL5329210, “Novel piperazine-1,2,3-triazole leads for the potential treatment of pancreatic cancer” (RSC Med Chem, 2023).

The structures appear in SMILES notation.

In the case of `O=S(=O)(NCCCNCc1ccc(Cl)cc1)c1cc(C(F)(F)F)cc(C(F)(F)F)c1`, the 50% growth inhibitory concentration (GI50) in data set [1] amounted to 1.6 µM.

With `COc1cccc(-c2cn(CCCN3CCN(S(=O)(=O)c4ccc(NC(C)=O)cc4)CC3)nn2)c1`, the 50% growth inhibitory concentration (GI50) in data set [2] is roughly 50 µM.

Turning to `CCc1ccc(-c2cn(CCCN3CCN(S(=O)(=O)c4ccc(C(F)(F)F)cc4)CC3)nn2)cc1`, the 50% growth inhibitory concentration (GI50) in data set [3] is 6.1 µM; in [4] it was 3.7 µM; in data set [5] it was 5.8 µM; in data set [6], 8 µM; in [7], 6.1 µM.

In the case of `O=S(=O)(c1ccc(C(F)(F)F)cc1)N1CCN(CCCn2cc(-c3ccc(Br)cc3)nn2)CC1`, the 50% growth inhibitory concentration (GI50) in data set [3] stood at 6.8 µM; in data set [4], 8 µM; in data set [5] it was 9.6 µM; in [6], 8.3 µM; in data set [7] it was 7.7 µM.

As for `O=S(=O)(c1ccc(C(F)(F)F)cc1)N1CCN(CCCn2cc(-c3ccc(C(F)(F)F)cc3)nn2)CC1`, the GI50 in data set [3] amounted to 16 µM; in data set [4], 14 µM; in data set [5], 15 µM; in data set [6] it was 18 µM; in data set [7] it was 16 µM.

Turning to `O=S(=O)(c1ccccc1C(F)(F)F)N1CCN(CCCn2cc(-c3ccc(Br)cc3)nn2)CC1`, the concentration for 50% growth inhibition (GI50) in data set [8] is greater than 50 µM; in data set [9], 23 µM; in data set [13], 9.2 µM; in [16] it was greater than 50 µM; in data set [17], greater than 50 µM; in data set [19], 10 µM. For the same molecule, the 50% growth inhibitory concentration (GI50) in data set [24] is greater than 50 µM; in data set [26] it was 38 µM; in data set [28] it was 14 µM; in data set [29] it was greater than 50 µM. Further, in data set [10], the inhibition at 72 h, 25 µM was 72%. The inhibition at 25 µM in data set [11] was 65%; in data set [12], less than 10%; in data set [14], 68%; in data set [15] it was 51%; in data set [20], 87%; in data set [21], 92%. Moreover, the inhibition at 25 µM turned out to be 53% in [22], 70% in data set [23], 42% in data set [25] and 58% in data set [27]. Besides, in data set [18], the GI50 at 72 h was determined as 12 µM.

Regarding `COc1ccc(-c2cn(CCCN3CCN(S(=O)(=O)c4ccc(C(F)(F)F)cc4)CC3)nn2)cc1`, the GI50 is 5.2 µM in data set [8]; 8.4 µM in data set [9]; 6.1 µM in data set [13]; 14 µM in data set [16]; 12 µM in data set [17]; 8.6 µM in data set [19]. Moreover, the GI50 in data set [24] is 7.8 µM; in data set [26], 6.4 µM; in [28], 6.2 µM; in [29] it was 16 µM. In data set [18], this molecule displayed a GI50 at 72 h of 4.9 µM.

The molecule `CC(C)(C)c1ccc(-c2cn(CCCNCCNS(=O)(=O)c3cc(C(F)(F)F)cc(C(F)(F)F)c3)nn2)cc1` showed a concentration for 50% growth inhibition (GI50) in [1] of 1.1 µM.

Turning to `COc1ccccc1-c1cn(CCCN2CCN(S(=O)(=O)c3ccc(C(F)(F)F)cc3)CC2)nn1`, the GI50 in [8] was found to be 0.68 µM; in data set [9], 0.56 µM; in data set [13], 0.36 µM; in [16], 0.61 µM; in data set [17], 0.48 µM; in data set [19], 0.47 µM. Moreover, the 50% growth inhibitory concentration (GI50) came to 0.64 µM in data set [24], 0.59 µM in [26], 0.8 µM in data set [28] and 0.43 µM in data set [29]. This molecule gave a GI50 at 72 h in [18] of 1 µM.
